Assay results from PMC9762201 (Current Research in Pharmacology and Drug Discovery, 2022).
“Also recorded” adds a separate entry of the source.

How the values were obtained:
α1B-AR [1] = experiment: Total inositol phosphate assay, cells expressing α1B-AR; assay type: cell-based; settings: data not shown
Procedure, shortened: (§1)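 Cells expressing a single α1-AR subtype were seeded in DMEM at about 5 x 10^4 cells/well and rested overnight at 37 °C. They were labelled overnight with 3H-inositol, washed, and placed in serum-free DMEM with 10 mM LiCl (final) for 1 h. NE or Epi (one dose per well) plus test compound at one or several concentrations were added for 1 h at 37 °C. Total inositol phosphates were measured by anion-exchange chromatography.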

5-HT7A = 5-HT7A (Homo sapiens, UniProt P34969); experiment: Psychoactive Drug Screening program GPCR binding screen, 5-HT7A
[2] = system: phosphorylation of CREB at Ser133; experiment: p-CREB; assay type: cell-based; settings: 10^−8 M; NE 10^−4 M; propranolol and rauwolscine present
α1D-AR [3] = biological target: T1, α1D-AR (Homo sapiens, UniProt P25100); experiment: Total inositol phosphate assay, cells expressing α1D-AR; assay type: cell-based; settings: data not shown
T1 sequence (P25100 1-572): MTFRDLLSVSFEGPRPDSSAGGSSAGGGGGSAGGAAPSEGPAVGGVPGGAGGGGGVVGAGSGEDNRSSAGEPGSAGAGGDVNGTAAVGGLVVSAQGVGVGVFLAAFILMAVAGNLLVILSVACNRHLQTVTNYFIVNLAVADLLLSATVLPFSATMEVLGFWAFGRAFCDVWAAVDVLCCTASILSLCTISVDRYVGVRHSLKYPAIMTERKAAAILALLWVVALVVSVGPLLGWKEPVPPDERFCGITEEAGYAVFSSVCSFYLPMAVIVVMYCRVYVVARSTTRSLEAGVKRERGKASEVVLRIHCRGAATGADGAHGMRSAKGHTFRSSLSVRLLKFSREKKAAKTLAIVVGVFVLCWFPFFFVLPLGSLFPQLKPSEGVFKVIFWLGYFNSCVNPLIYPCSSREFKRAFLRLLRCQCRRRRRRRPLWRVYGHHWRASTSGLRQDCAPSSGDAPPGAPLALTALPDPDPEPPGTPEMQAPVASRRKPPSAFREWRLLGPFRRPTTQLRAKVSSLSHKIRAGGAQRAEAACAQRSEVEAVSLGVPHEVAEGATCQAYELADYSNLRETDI
Procedure, shortened: as §1

α1D-AR [4] = biological target: T1, α1D-AR; assay type: binding
α1A-AR [5] = biological target: T2, α1A-AR (Homo sapiens, UniProt P35348); experiment: Total inositol phosphate assay in Rat-1 fibroblasts expressing α1A-AR; assay type: cell-based
T2 sequence (P35348 1-466): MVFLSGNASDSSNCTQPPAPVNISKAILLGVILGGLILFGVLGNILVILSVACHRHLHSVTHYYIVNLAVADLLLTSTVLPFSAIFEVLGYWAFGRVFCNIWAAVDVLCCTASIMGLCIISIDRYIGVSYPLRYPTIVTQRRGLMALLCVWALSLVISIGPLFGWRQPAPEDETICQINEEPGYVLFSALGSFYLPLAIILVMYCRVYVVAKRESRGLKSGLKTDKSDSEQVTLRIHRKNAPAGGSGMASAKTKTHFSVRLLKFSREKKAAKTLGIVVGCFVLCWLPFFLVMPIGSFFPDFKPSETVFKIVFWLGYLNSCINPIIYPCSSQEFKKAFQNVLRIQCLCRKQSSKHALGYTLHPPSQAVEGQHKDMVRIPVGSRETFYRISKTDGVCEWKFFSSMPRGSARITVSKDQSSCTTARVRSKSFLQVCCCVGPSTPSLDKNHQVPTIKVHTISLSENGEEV

[6] = 2.6 mg/kg, q.d., PO; 3 or 6 months of dosing; 3XTG mice; ref Perez, 2021b; cited from earlier work
α1B-AR [7] = assay type: binding; settings: 0.5 mM GTP
α1A-AR [8] = biological target: T2, α1A-AR; assay type: binding
α2A-AR = biological target: T3, α2A-AR (Homo sapiens, UniProt P08913); assay type: binding; settings: Cos-1 membranes
T3 sequence (P08913 1-465): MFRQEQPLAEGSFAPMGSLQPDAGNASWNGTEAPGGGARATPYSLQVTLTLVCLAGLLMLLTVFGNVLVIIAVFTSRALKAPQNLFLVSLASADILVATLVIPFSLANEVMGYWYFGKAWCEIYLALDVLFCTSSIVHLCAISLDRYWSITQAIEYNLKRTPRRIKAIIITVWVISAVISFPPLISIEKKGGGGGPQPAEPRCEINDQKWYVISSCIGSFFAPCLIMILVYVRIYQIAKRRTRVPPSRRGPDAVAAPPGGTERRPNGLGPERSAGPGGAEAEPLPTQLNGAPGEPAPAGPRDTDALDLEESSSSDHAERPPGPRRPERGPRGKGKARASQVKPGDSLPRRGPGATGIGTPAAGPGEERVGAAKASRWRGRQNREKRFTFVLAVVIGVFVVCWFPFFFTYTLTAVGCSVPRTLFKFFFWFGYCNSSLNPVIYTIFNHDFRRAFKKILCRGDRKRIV

α1D-AR [9] = biological target: T1, α1D-AR; experiment: cAMP assay in Rat-1 fibroblasts expressing α1D-AR; assay type: cell-based; settings: Cmpd-3 10^−6, 10^−5 M
Procedure, shortened: (§2)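 Rat-1 fibroblasts expressing one α1-AR subtype were plated serum-free at about 2.4 x 10^4 cells/well and rested overnight. They were preincubated 2 h at 37 °C with 10 μM propranolol, 0.1 μM rauwolscine and test compound. IBMX (100–200 μM) and NE or Epi were then added for 2 h, either as an agonist dose-response or at a fixed 10^-4 M. Cells were extracted in 0.1 M HCl for 20 min at RT, centrifuged at 1000 g, and cAMP was measured by EIA.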

α1A-AR [10] = biological target: T2, α1A-AR; experiment: 3H-NE binding potentiation, membranes from Rat-1 fibroblasts expressing α1A-AR
α1A-AR [11] = experiment: cAMP assay and PAM assay in Rat-1 fibroblasts expressing α1A-AR; assay type: cell-based
3XTG mice = settings: 2.6 mg/kg, q.d., PO, 3 or 6 months, ref Perez, 2021b; cited from earlier work
α1B-AR [12] = experiment: cAMP assay in Rat-1 fibroblasts expressing α1B-AR; assay type: cell-based; settings: Cmpd-3 10^−7 to 10^−5 M
Procedure, shortened: as §2

[13] = compound 10^−5 M, absence of GTP, 125I-HEAT

Sequence of 5-HT7A (P34969 1-445 isoform P34969-2): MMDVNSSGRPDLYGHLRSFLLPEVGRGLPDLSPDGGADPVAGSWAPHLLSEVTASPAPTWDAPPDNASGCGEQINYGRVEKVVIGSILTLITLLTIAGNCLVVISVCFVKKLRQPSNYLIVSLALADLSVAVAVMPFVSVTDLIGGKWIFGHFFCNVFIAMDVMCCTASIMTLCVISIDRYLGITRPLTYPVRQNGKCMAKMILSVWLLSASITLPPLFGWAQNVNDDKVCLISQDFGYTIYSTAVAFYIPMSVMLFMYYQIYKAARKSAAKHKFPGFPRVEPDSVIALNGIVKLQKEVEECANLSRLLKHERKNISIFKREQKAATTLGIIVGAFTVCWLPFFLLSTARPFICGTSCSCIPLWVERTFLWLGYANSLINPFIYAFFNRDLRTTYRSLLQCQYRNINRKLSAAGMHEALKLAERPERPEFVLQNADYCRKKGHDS

CC(C)Cc1c(OCC2=NCCN2)cccc1N(C)S(C)(=O)=O.Cl [Cmpd-3, N-(3-((4,5-Dihydro-1H-imidazol-2-yl)methoxy)-2-isobutylphenyl)-N-methylmethanesulfonamide hydrochloride]
effect on NE or Epi-mediated IP signal at α1B-AR (α1B-AR [1]): no effect
Ki (5-HT7A): 6 µM
effect on NE-mediated p-CREB levels [2]: significantly potentiated; also recorded: increases
effect on NE or Epi-mediated IP signal at α1D-AR (α1D-AR [3]): no effect
Ki (α1D-AR [4]): 30 µM
difference in binding selectivity between the α1-AR subtypes (α1D-AR [4]; α1A-AR versus α1B-/α1D-AR): 1000 fold
effect on Epi-mediated inositol phosphate signal at α1A-AR (α1A-AR [5]): no effect; also recorded: does not affect
effect on NE-mediated inositol phosphate signal at α1A-AR (α1A-AR [5]): no effect; also recorded: does not affect
intrinsic (basal) agonist activity, inositol phosphate (α1A-AR [5]; compound alone, dose-response): cannot stimulate; also recorded: do not show any basal activity
effect on systolic blood pressure [6]: failed to change
binding at α1B-AR (125I-HEAT competition) (α1B-AR [7]): did not display any binding; also recorded: does not bind
extent of inhibition of 125I-HEAT binding at α1A-AR (α1A-AR [8]; 0.5 mM GTP): could not fully inhibit; also recorded: incomplete inhibition
fraction of receptor in the high affinity state of NE in presence of compound (α1A-AR [8]; compound 10^−5 M, absence of GTP): 55%
effect on NE binding at α1A-AR (α1A-AR [8]; [13]): stabilizes the high affinity binding site of NE
effect on binding profile of Epi at α1A-AR (α1A-AR [8]; [13]): no effect
extent of inhibition of 3H-RX821002 binding at α2A-AR (α2A-AR): fully inhibited
effect on NE or Epi-mediated cAMP response at α1D-AR (α1D-AR [9]): no effect; also recorded: does not change the potency or the Emax
EC50 (α1A-AR [10]): 0.0001 µM
effect on Epi-mediated cAMP response at α1A-AR (α1A-AR [11]; Epi dose-response, propranolol and rauwolscine present): did not affect
PAM activity (NE-mediated cAMP potentiation, PAM assay) (α1A-AR [11]; NE 10^−4 M held constant, compound dose-response): display PAM effect
effect on NE-mediated cAMP response at α1A-AR (α1A-AR [11]; NE dose-response, propranolol and rauwolscine present): potentiated; also recorded: increases the Emax
intrinsic (basal) agonist activity, cAMP (α1A-AR [11]; compound alone, dose-response): cannot stimulate; also recorded: do not show any basal activity
effect on long-term potentiation and cognitive behavior (3XTG mice): statistically increased
effect on NE or Epi-mediated cAMP response at α1B-AR (α1B-AR [12]): no effect; also recorded: does not change the potency or the Emax
